Results as given in ChEMBL document CHEMBL4725348, “Rational Design and Evaluation of 6-(Pyrimidin-2-ylamino)-3,4-dihydroquinoxalin-2(1H)-ones as Polypharmacological Inhibitors of BET and Kinases” (J Med Chem, 2020).

target: T1, Bromodomain-containing protein 4 (Homo sapiens, UniProt O60885); experiment: Inhibition of His6-tagged BRD4 bromodomain 1 (unknown origin) expressed in Escherichia coli Bl21(DE3) cells incubated for 4 hrs by FP assay; conditions: not given
In short: (§1)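 Fluorescence polarization. Purified bromodomain (His6 tag removed with TEV, size-exclusion purified) equilibrated with fluorescent ligand. Compound or DMSO (2‰ final) then added and left 4 h at room temperature in the dark. Anisotropy read at ex 485/em 530 nm. IC50 values are means of at least two independent experiments; single-point inhibition tested at the listed concentration.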

In order of rising IC50:
1. CC(C)N1c2cc(Nc3nccc(-c4cccc5ncccc45)n3)ccc2N(C)C(=O)[C@H]1C  15.2 nM
2. CC(C)N1c2cc(Nc3nccc(-c4ccnc5ccccc45)n3)ccc2N(C)C(=O)[C@H]1C  25.3 nM
3. CC(C)N1c2cc(Nc3nccc(-c4cccc5c4CCCN5)n3)ccc2N(C)C(=O)[C@H]1C  27 nM
4. CC(C)N1c2cc(Nc3nccc(-c4cccc5cnccc45)n3)ccc2N(C)C(=O)[C@H]1C  75.9 nM
5. CC(C)N1c2cc(Nc3cccc(-c4ccncc4)c3)ccc2N(C)C(=O)[C@H]1C  77.3 nM
6. CC(C)N1c2cc(Nc3ncc(F)c(-c4cncc5ccccc45)n3)ccc2N(C)C(=O)[C@H]1C  81.3 nM
7. Cc1c(N)cccc1-c1ccnc(Nc2ccc3c(c2)N(C(C)C)[C@H](C)C(=O)N3C)n1  115 nM
8. CC(C)N1c2cc(Nc3nccc(-c4cccc(C#N)c4)n3)ccc2N(C)C(=O)[C@H]1C  161 nM
9. CNc1cccc(-c2ccnc(Nc3ccc4c(c3)N(C(C)C)[C@H](C)C(=O)N4C)n2)c1  173 nM
10. Cc1ccc(N)cc1-c1ccnc(Nc2ccc3c(c2)N(C(C)C)[C@H](C)C(=O)N3C)n1  236 nM
11. COc1ccccc1-c1ccnc(Nc2ccc3c(c2)N(C(C)C)[C@H](C)C(=O)N3C)n1  477 nM
12. COc1cc(F)ccc1-c1ccnc(Nc2ccc3c(c2)N(C(C)C)[C@H](C)C(=O)N3C)n1  497 nM
13. COc1ccc(-c2ccnc(Nc3ccc4c(c3)N(C(C)C)[C@H](C)C(=O)N4C)n2)cc1  535 nM
14. CC(C)N1c2cc(Nc3cccc(-c4cccc(C#N)c4)c3)ccc2N(C)C(=O)[C@H]1C  666 nM
15. COc1ccccc1-c1cccc(Nc2ccc3c(c2)N(C(C)C)[C@H](C)C(=O)N3C)c1  820 nM
16. COc1cccc(-c2ccnc(Nc3ccc4c(c3)N(C(C)C)[C@H](C)C(=O)N4C)n2)c1  965 nM

target: T2, Cyclin-dependent kinase 9 (Homo sapiens, UniProt P50750); experiment: Inhibition of human CDK9 at 1 uM by mobility shift assay relative to control; conditions: not given
T2 sequence (P50750 whole entry): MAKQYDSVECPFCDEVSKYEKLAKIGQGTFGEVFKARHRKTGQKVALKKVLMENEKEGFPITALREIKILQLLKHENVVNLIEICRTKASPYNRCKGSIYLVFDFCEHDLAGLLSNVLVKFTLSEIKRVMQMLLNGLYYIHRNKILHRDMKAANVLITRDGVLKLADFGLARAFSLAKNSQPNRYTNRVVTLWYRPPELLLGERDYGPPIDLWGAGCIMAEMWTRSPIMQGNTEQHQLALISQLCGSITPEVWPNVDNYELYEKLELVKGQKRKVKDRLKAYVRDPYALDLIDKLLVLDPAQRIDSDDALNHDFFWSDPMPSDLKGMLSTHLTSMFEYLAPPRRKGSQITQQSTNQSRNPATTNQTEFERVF
In short: (§2)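 Recombinant CDK9 incubated with compound and CTD3 peptide substrate. Activity read by Caliper mobility-shift; Dinaciclib served as positive control. IC50 values are means of at least two independent experiments.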

In order of rising inhibition:
1. CC(C)N1c2cc(Nc3cccc(-c4cccc(C#N)c4)c3)ccc2N(C)C(=O)[C@H]1C  -4.1%
2. CC(C)N1c2cc(Nc3cccc(-c4ccncc4)c3)ccc2N(C)C(=O)[C@H]1C  0.7%
3. COc1ccccc1-c1cccc(Nc2ccc3c(c2)N(C(C)C)[C@H](C)C(=O)N3C)c1  3.8%
4. CC(C)N1c2cc(Nc3nccc(-c4cccc(Nc5ccccc5)c4)n3)ccc2N(C)C(=O)[C@H]1C  47.8%
5. CC(C)N1c2cc(Nc3nccc(-c4cccc(C#N)c4)n3)ccc2N(C)C(=O)[C@H]1C  71.8%
6. COc1ccccc1-c1ccnc(Nc2ccc3c(c2)N(C(C)C)[C@H](C)C(=O)N3C)n1  104%

target: T2, Cyclin-dependent kinase 9; experiment: Inhibition of human CDK9 at 100 nM by mobility shift assay relative to control; conditions: not given; in short: as §2

In order of falling inhibition:
1. COc1ccccc1-c1ccnc(Nc2ccc3c(c2)N(C(C)C)[C@H](C)C(=O)N3C)n1  67.9%
2. CC(C)N1c2cc(Nc3nccc(-c4cccc(C#N)c4)n3)ccc2N(C)C(=O)[C@H]1C  25.2%
3. CC(C)N1c2cc(Nc3nccc(-c4cccc(Nc5ccccc5)c4)n3)ccc2N(C)C(=O)[C@H]1C  8.8%
4. CC(C)N1c2cc(Nc3cccc(-c4ccncc4)c3)ccc2N(C)C(=O)[C@H]1C  2.2%
5. CC(C)N1c2cc(Nc3cccc(-c4cccc(C#N)c4)c3)ccc2N(C)C(=O)[C@H]1C  2%
6. COc1ccccc1-c1cccc(Nc2ccc3c(c2)N(C(C)C)[C@H](C)C(=O)N3C)c1  -3%

target: Cyclin-dependent kinase 6 (Homo sapiens) (UniProt Q00534); experiment: Inhibition of CDK6 (unknown origin) at 1 uM relative to control; conditions: not given
Sequence (Q00534 whole entry): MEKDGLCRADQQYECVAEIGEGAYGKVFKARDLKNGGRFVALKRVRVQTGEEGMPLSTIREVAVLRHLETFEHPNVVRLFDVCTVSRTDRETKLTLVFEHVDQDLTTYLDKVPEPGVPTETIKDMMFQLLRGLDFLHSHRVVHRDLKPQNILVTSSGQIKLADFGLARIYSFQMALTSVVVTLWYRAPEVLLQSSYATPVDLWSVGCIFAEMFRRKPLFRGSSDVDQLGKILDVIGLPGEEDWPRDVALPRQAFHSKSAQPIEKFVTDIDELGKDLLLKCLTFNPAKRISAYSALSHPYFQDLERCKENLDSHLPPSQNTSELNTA

In order of rising inhibition:
1. CC(C)N1c2cc(Nc3cccc(-c4cccc(C#N)c4)c3)ccc2N(C)C(=O)[C@H]1C  -3.3%
2. COc1ccccc1-c1cccc(Nc2ccc3c(c2)N(C(C)C)[C@H](C)C(=O)N3C)c1  -0.1%
3. CC(C)N1c2cc(Nc3cccc(-c4ccncc4)c3)ccc2N(C)C(=O)[C@H]1C  0.7%
4. CC(C)N1c2cc(Nc3nccc(-c4cccc(C#N)c4)n3)ccc2N(C)C(=O)[C@H]1C  2.8%
5. COc1ccccc1-c1ccnc(Nc2ccc3c(c2)N(C(C)C)[C@H](C)C(=O)N3C)n1  8.1%

target: Cyclin-dependent kinase 6 (Homo sapiens) (UniProt Q00534); experiment: Inhibition of CDK6 (unknown origin) at 100 nM relative to control; conditions: not given

In order of rising inhibition:
1. COc1ccccc1-c1cccc(Nc2ccc3c(c2)N(C(C)C)[C@H](C)C(=O)N3C)c1  -1.4%
2. CC(C)N1c2cc(Nc3nccc(-c4cccc(C#N)c4)n3)ccc2N(C)C(=O)[C@H]1C  -0.8%
3. COc1ccccc1-c1ccnc(Nc2ccc3c(c2)N(C(C)C)[C@H](C)C(=O)N3C)n1  2.3%
4. CC(C)N1c2cc(Nc3cccc(-c4cccc(C#N)c4)c3)ccc2N(C)C(=O)[C@H]1C  2.3%
5. CC(C)N1c2cc(Nc3cccc(-c4ccncc4)c3)ccc2N(C)C(=O)[C@H]1C  2.7%

target: Phosphatidylinositol 4,5-bisphosphate 3-kinase catalytic subunit alpha isoform (Homo sapiens) (UniProt P42336); experiment: Inhibition PI3Kalpha (unknown origin) at 1 uM relative to control; conditions: not given
Sequence (P42336 whole entry, canonical isoform): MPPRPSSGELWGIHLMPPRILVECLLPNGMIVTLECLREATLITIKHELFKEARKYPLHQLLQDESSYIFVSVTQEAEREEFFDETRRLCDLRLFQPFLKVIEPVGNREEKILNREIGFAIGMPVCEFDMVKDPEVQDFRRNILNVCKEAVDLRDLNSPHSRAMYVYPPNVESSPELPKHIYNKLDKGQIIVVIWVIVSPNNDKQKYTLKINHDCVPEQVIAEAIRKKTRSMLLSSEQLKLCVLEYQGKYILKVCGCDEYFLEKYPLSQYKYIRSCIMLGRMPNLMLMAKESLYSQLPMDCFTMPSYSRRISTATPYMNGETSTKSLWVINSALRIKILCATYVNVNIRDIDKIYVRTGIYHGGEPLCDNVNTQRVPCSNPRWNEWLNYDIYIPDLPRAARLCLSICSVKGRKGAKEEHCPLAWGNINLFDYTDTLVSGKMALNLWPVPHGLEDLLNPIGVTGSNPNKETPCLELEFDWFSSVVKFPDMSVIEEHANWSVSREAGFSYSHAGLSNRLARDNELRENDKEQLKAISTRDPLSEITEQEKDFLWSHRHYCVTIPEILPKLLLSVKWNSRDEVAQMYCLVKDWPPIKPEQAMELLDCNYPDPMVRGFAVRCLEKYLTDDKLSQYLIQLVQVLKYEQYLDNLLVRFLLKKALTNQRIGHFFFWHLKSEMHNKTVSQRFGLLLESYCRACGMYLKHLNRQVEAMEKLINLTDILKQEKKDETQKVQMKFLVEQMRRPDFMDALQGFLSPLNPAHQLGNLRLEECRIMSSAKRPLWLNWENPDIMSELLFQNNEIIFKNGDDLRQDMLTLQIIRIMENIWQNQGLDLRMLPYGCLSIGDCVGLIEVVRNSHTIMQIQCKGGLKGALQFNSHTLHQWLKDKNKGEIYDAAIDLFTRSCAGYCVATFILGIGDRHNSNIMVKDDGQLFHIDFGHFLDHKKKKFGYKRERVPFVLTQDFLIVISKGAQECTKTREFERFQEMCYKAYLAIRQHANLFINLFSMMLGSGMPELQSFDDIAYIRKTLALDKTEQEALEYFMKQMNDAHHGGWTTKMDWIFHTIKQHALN

In order of rising inhibition:
1. CC(C)N1c2cc(Nc3cccc(-c4ccncc4)c3)ccc2N(C)C(=O)[C@H]1C  -1%
2. COc1ccccc1-c1ccnc(Nc2ccc3c(c2)N(C(C)C)[C@H](C)C(=O)N3C)n1  0.1%
3. COc1ccccc1-c1cccc(Nc2ccc3c(c2)N(C(C)C)[C@H](C)C(=O)N3C)c1  3%
4. CC(C)N1c2cc(Nc3cccc(-c4cccc(C#N)c4)c3)ccc2N(C)C(=O)[C@H]1C  5.2%
5. CC(C)N1c2cc(Nc3nccc(-c4cccc(C#N)c4)n3)ccc2N(C)C(=O)[C@H]1C  63.1%

target: Phosphatidylinositol 4,5-bisphosphate 3-kinase catalytic subunit alpha isoform (Homo sapiens) (UniProt P42336); experiment: Inhibition PI3Kalpha (unknown origin) at 100 nM relative to control; conditions: not given

In order of rising inhibition:
1. CC(C)N1c2cc(Nc3cccc(-c4ccncc4)c3)ccc2N(C)C(=O)[C@H]1C  -4.1%
2. COc1ccccc1-c1cccc(Nc2ccc3c(c2)N(C(C)C)[C@H](C)C(=O)N3C)c1  -2.6%
3. COc1ccccc1-c1ccnc(Nc2ccc3c(c2)N(C(C)C)[C@H](C)C(=O)N3C)n1  -2.1%
4. CC(C)N1c2cc(Nc3cccc(-c4cccc(C#N)c4)c3)ccc2N(C)C(=O)[C@H]1C  -0.1%
5. CC(C)N1c2cc(Nc3nccc(-c4cccc(C#N)c4)n3)ccc2N(C)C(=O)[C@H]1C  14.1%

target: T3, Aurora kinase A (Homo sapiens) (UniProt O14965); experiment: Inhibition AuroraA (unknown origin) at 1 uM relative to control; conditions: not given
T3 sequence (whole entry): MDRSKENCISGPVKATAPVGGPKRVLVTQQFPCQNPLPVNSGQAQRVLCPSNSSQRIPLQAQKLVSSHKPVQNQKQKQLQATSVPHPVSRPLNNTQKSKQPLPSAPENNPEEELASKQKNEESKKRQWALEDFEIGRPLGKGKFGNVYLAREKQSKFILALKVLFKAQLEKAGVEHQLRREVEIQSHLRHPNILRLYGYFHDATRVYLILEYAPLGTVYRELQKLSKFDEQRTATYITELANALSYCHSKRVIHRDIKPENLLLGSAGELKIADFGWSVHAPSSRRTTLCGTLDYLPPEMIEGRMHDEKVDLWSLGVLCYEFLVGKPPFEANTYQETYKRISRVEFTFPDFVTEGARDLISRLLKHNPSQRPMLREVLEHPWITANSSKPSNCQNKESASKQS

In order of rising inhibition:
1. CC(C)N1c2cc(Nc3cccc(-c4cccc(C#N)c4)c3)ccc2N(C)C(=O)[C@H]1C  -1.8%
2. COc1ccccc1-c1cccc(Nc2ccc3c(c2)N(C(C)C)[C@H](C)C(=O)N3C)c1  -0.8%
3. CC(C)N1c2cc(Nc3cccc(-c4ccncc4)c3)ccc2N(C)C(=O)[C@H]1C  14.2%
4. CC(C)N1c2cc(Nc3nccc(-c4cccc(C#N)c4)n3)ccc2N(C)C(=O)[C@H]1C  54.4%
5. COc1ccccc1-c1ccnc(Nc2ccc3c(c2)N(C(C)C)[C@H](C)C(=O)N3C)n1  86.8%

target: T3, Aurora kinase A (Homo sapiens); experiment: Inhibition AuroraA (unknown origin) at 100 nM relative to control; conditions: not given

In order of falling inhibition:
1. COc1ccccc1-c1ccnc(Nc2ccc3c(c2)N(C(C)C)[C@H](C)C(=O)N3C)n1  37.4%
2. CC(C)N1c2cc(Nc3nccc(-c4cccc(C#N)c4)n3)ccc2N(C)C(=O)[C@H]1C  8.7%
3. COc1ccccc1-c1cccc(Nc2ccc3c(c2)N(C(C)C)[C@H](C)C(=O)N3C)c1  1.1%
4. CC(C)N1c2cc(Nc3cccc(-c4cccc(C#N)c4)c3)ccc2N(C)C(=O)[C@H]1C  -3%
5. CC(C)N1c2cc(Nc3cccc(-c4ccncc4)c3)ccc2N(C)C(=O)[C@H]1C  -6.1%

target: T2, Cyclin-dependent kinase 9; experiment: Inhibition of human CDK9 by mobility shift assay relative to control; conditions: not given; in short: as §2

In order of rising IC50:
1. CC(C)N1c2cc(Nc3nccc(-c4ccnc5ccccc45)n3)ccc2N(C)C(=O)[C@H]1C  19.8 nM
2. CNc1cccc(-c2ccnc(Nc3ccc4c(c3)N(C(C)C)[C@H](C)C(=O)N4C)n2)c1  22 nM
3. CC(C)N1c2cc(Nc3ncc(F)c(-c4cncc5ccccc45)n3)ccc2N(C)C(=O)[C@H]1C  23.9 nM
4. COc1ccc(-c2ccnc(Nc3ccc4c(c3)N(C(C)C)[C@H](C)C(=O)N4C)n2)cc1  31.7 nM
5. COc1cc(F)ccc1-c1ccnc(Nc2ccc3c(c2)N(C(C)C)[C@H](C)C(=O)N3C)n1  46.9 nM
6. CC(C)N1c2cc(Nc3nccc(-c4cccc5c4CCCN5)n3)ccc2N(C)C(=O)[C@H]1C  67 nM
7. CC(C)N1c2cc(Nc3nccc(-c4cccc5cnccc45)n3)ccc2N(C)C(=O)[C@H]1C  79.8 nM
8. CC(C)N1c2cc(Nc3nccc(-c4cccc5ncccc45)n3)ccc2N(C)C(=O)[C@H]1C  81.6 nM
9. CC(C)N1c2cc(Nc3nccc(-c4cccc(NC5CCCC5)c4)n3)ccc2N(C)C(=O)[C@H]1C  122 nM
10. COc1cccc(-c2ccnc(Nc3ccc4c(c3)N(C(C)C)[C@H](C)C(=O)N4C)n2)c1  126 nM
11. Cc1ccc(N)cc1-c1ccnc(Nc2ccc3c(c2)N(C(C)C)[C@H](C)C(=O)N3C)n1  151 nM
12. CC(C)N1c2cc(Nc3nccc(-c4cccc(NC5CCCCC5)c4)n3)ccc2N(C)C(=O)[C@H]1C  169 nM
13. Cc1c(N)cccc1-c1ccnc(Nc2ccc3c(c2)N(C(C)C)[C@H](C)C(=O)N3C)n1  183 nM

target: T1, Bromodomain-containing protein 4; experiment: Inhibition of His6-tagged BRD4 bromodomain 1 (unknown origin) expressed in Escherichia coli Bl21(DE3) cells at 10 uM incubated for 4 hrs by FP assay relative to control; conditions: not given; in short: as §1

In order of falling inhibition:
1. CC(C)N1c2cc(Nc3nccc(-c4cccc(NC5CCCCC5)c4)n3)ccc2N(C)C(=O)[C@H]1C  13%
2. CC(C)N1c2cc(Nc3nccc(-c4cccc(NC5CCCC5)c4)n3)ccc2N(C)C(=O)[C@H]1C  11%

target: T2, Cyclin-dependent kinase 9; experiment: Inhibition of CDK9 in human HCT-116 cells assessed as reduction in phosphorylation of […] protein expression at 50 to 500 nM after 24 hrs by Western blot analysis; format: cell-based; conditions: dose nM 50-500, time 24.0 hrs
In short: (§3)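 HCT-116 cells plated 24 h, then treated 24 h at 0, 50, 100, 250 or 500 nM. Lysates immunoblotted for p-AR and p-RNA Pol II CTD with GAPDH as loading control; bands quantified and normalized.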

For COc1cc(F)ccc1-c1ncnc(Nc2cccc(C[S@](C)(=N)=O)c2)n1, the inhibition was “Dose-dependent effect”.

target: T2, Cyclin-dependent kinase 9; experiment: Inhibition of CDK9 in human HCT-116 cells assessed as reduction in phosphorylation of AR protein expression at 50 to 500 nM after 24 hrs by Western blot analysis; format: cell-based; conditions: dose nM 50-500, time 24.0 hrs; in short: as §3

In the case of COc1cc(F)ccc1-c1ncnc(Nc2cccc(C[S@](C)(=N)=O)c2)n1, the inhibition is reported as “Dose-dependent effect”.
